Compound activity: PubChem, several laboratories
TAAR1 agonist: human TAAR1 agonists, primary screen, Fluo-8 calcium fluorescence, CHO RD-HGA16 cells. vehicle wells 0%, saturating PEA agonist 100%. 360,000 tested, 0.99% active. Trace amine-associated receptor 1 (Homo sapiens), Q96RJ0. activation, % at 3 µM;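 active means activation above the mean activation of all test compounds in the run plus 3 SD, cut at about 38% in these data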
Target sequence (Q96RJ0 whole entry, looked up): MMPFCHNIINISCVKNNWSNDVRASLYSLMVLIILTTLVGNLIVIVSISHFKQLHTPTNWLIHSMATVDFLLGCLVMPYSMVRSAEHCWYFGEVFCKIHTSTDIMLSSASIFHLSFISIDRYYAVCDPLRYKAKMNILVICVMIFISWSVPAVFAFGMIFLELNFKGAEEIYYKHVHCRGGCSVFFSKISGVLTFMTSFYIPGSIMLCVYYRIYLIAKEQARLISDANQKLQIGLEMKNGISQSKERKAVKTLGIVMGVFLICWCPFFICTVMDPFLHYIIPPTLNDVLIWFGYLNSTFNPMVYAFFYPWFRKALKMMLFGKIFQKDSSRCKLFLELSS
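Test system: RD-HGA16 (CHO) cells co-expressing Gα16 and hTAAR1 / Benchmarks: DMSO vehicle as 0%, PEA at EC100 as 100% / Repeats: no replicates (n 1) / Measure: % activation from peak over basal fluorescence ratio, DMSO-to-PEA scaled / Timing: 17-24 h plating, Fluo-8 75 min 37 °C, 30 min RT / Technique: kinetic Fluo-8 calcium fluorescence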
CHO parental Ca: ATP-evoked calcium signal inhibitors, parental CHO, primary screen, counter-screen for OX1R antagonist project, cell-based, fluorescence, Fluo-8 calcium dye. parental CHO-K1, ATP-induced calcium, Fluo-8 fluorescence. inhibition, % at 5.6 µM. 330,000 tested, 0.63% active. AID 463079, 2010;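 active means inhibition above that plate's mean sample inhibition plus 3 SD, cut at about 26% in these data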
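Assay system – parental CHO cells · Reagent – ATP stimulus · Detection – intracellular calcium via Fluo-8 no-wash fluorescent dye · Evaluation – percent inhibition of ATP-evoked calcium rise, normalized to controls · Controls – ATP wells versus no-ATP DMSO wells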
OX1R antag-1: OX1R (HCRTR1) antagonists, primary screen, fluorescence, CHO/OX1R cells, Fluo-8 calcium, orexin A; Fluo-8 calcium fluorescence; inhibition, % at 5 µM; 330,000 tested, 0.43% active;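 active means inhibition above its plate's threshold, mean inhibition of all tested compounds on the plate plus 3 SD, cut at about 37% in these data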
OX1R antag-2: antagonists of human orexin 1 receptor (OX1R) | OX1R-expressing cells, FRET antagonist read-out | 330,000 tested, 1.8% active | inhibition, % at 6.6 µM; in the data active means inhibition mostly above about 38%, no sharp cut-off; inactive means mostly below about 40%
TAAR1 antagonist: human TAAR1 antagonists, primary screen, Fluo-8 calcium fluorescence, CHO RD-HGA16 cells; AID 624466, 2012; 360,000 tested, 1.5% active; antagonist; inhibition, % at 3 µM; Trace amine-associated receptor 1 (Homo sapiens), Q96RJ0;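 active means inhibition above a per-plate cutoff, the mean inhibition of test compounds on that plate plus 3 SD, cut at about 49% in these data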
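Test system – hTAAR1-expressing CHO RD-HGA16 cells, Gα16-coupled · Reagent – β-PEA at EC80 concentration, post-compound challenge · Compound dosing – 3 µM, single point · Timing – 140 s kinetic read after compound, 140 s after agonist · Detection – Fluo-8 intracellular calcium dye fluorescence, real-time kinetic reads · Control set – DMSO and EC80 PEA controls · Repeats – n of 1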
NTR1 agonist: agonists of human NTR1, primary screen, imaging, U2OS cells, beta-arrestin-GFP, high content; activation, % at 20 µM; 330,000 tested, 0.17% active; NTR1-U2OS beta-arrestin-GFP spot imaging, agonist mode;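 active means activation at or above 40% of the spot to cytoplasm intensity ratio, with at least 20 cells analyzed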
TAAR1 ag conf: human TAAR1 agonists, retest of hits, confirmation, Fluo-8 calcium fluorescence, CHO RD-HGA16 cells; scaled: DMSO 0%, maximal phenethylamine 100%; shares compounds with TAAR1 agonist; 2,400 tested, 82% active; activation, % at 3 µM;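 active means activation above a cutoff set at the run's mean compound activation plus 3 SD, cut at about 39% in these data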
Ga16 ag counter: nonselective calcium mobilization agonists, CHO-Ga16 cells, counter-screen for hTAAR1 agonist project, cell-based, fluorescence, CHO-Ga16 parental line; Fluo-8 calcium fluorescence; normalized to maximal ATP response, DMSO zero; shares compounds with TAAR1 agonist; activation, % at 3 µM; 2,400 tested, 50% active; AID 651787, 2012;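 active means activation above the run cutoff, the mean activation over all tested wells plus 3 SD, cut at about 12% in these data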
TAAR1 desensitize: TAAR1 desensitization by agonist hits, confirmation, counter-screen for TAAR1 agonist project, cell-based, fluorescence, tachyphylaxis. CHO RD-HGA16 hTAAR1, Fluo-8 calcium, beta-PEA response inhibition. 2,400 tested, 46% active. shares compounds with TAAR1 agonist. inhibition, % at 3 µM;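 active means inhibition above the run cutoff, the mean inhibition of all test compounds plus 3 SD, cut at about 49% in these data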;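 further: beta-PEA stimulus applied at its EC80; loss of beta-PEA calcium signal after compound pretreatment read as receptor desensitization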
Ga16 antag count: inhibition of ATP-evoked calcium response in CHO-Ga16 cells, counter-screen for TAAR1 agonist project, cell-based, fluorescence. shares compounds with TAAR1 agonist. CHO-Ga16 ATP-induced calcium, Fluo-8 fluorescence. inhibition, % at 3 µM. 2,400 tested, 39% active. AID 651952, 2012;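 active means inhibition above the plate's mean compound inhibition plus 3 SD, computed per plate, cut at about 22% in these data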
Numbers stand for hits; – = inactive; · = no result given. Compounds with a hit are over-represented: about 4% of the library has one in this group of screens.

SMILES	TAAR1 agonist	CHO parental Ca	OX1R antag-1	OX1R antag-2	TAAR1 antagonist	NTR1 agonist	TAAR1 ag conf	Ga16 ag counter	TAAR1 desensitize	Ga16 antag count
O=C(NNC(=S)NC(=O)c1ccccc1Cl)c1cccc([N+](=O)[O-])c1	92	–	–	–	–	–	57	43	–	22
COc1cccc(NC(=O)c2cccc(N3C(=O)C4CCC(C)CC4C3=O)c2)c1 (stereo unspecified)	–	–	–	–	–	–	·	·	·	·
COc1ccc2c(c1)[C@@H](NC(=O)c1ccncc1)[C@H](C)[C@H]2c1ccccc1	–	·	·	·	–	·	·	·	·	·
CCCCC(=O)NC(=S)NNC(=O)c1ccc(Cl)cc1Cl	106	·	·	·	49	·	131	110	79	55
COc1ccccc1N1CCN(C(=O)c2cccc3c(=O)c(C)c(-c4ccccc4)oc23)CC1	70.0	–	–	–	60.2	–	68.7	37.1	–	33.0
C#CCN(Cc1cccc(F)c1)C(=O)c1nnc2c3ccccc3n(S(=O)(=O)c3ccc(C)cc3)c2n1	–	·	·	·	–	·	·	·	·	·
COc1ccc(C2(C)NC(=O)N(CC(=O)c3cc(C)n(C4CC4)c3C)C2=O)cc1 (stereo unspecified)	137	–	52	–	83	–	104	50	–	26
CC1CCCCC12NC(=O)N(CC(=O)N1CCN(Cc3ccc(C#N)cc3)CC1)C2=O (stereo unspecified)	–	–	–	–	–	–	·	·	·	·
COc1ccccc1CCN1C(=S)NC(C)(C)CC1(C)O (stereo unspecified)	51	–	–	–	–	–	74	–	–	–
CN(C)S(=O)(=O)c1cccc(-c2nn(-c3ccccc3)cc2/C=C(\C#N)c2nc3ccccc3[nH]2)c1	–	–	–	–	–	–	·	·	·	·
Cc1ccc(-n2cc(CNCCc3cscn3)c(-c3ccc(F)cc3)n2)cc1	46	–	–	–	–	–	57	–	–	–
CCN(CC)S(=O)(=O)c1ccc2oc(C(=O)N3CCc4ccccc4C3)c(C)c2c1	·	–	–	–	·	–	·	·	·	·
COc1ccc(CCC(C)NCCc2ccc(Cl)cc2Cl)cc1 (stereo unspecified)	48.3	–	–	–	–	–	47.7	21.9	–	23.9
CCCCN(C(=O)C1CC(=O)N(c2ccc(C)cc2)C1)c1c(N)n(CCC)c(=O)[nH]c1=O (stereo unspecified)	–	·	·	·	–	–	·	·	·	·
Cc1ccccc1CCNC(=O)Cn1nc(C)c2c(C)n(-c3ccccc3)nc2c1=O	50	–	–	–	–	–	53	–	–	–
CN1CCCCC(NC(=O)c2cccc([N+](=O)[O-])c2)C1=O (stereo unspecified)	–	·	·	·	–	·	·	·	·	·
c1ccc2c(CC3=NCCN3)cccc2c1	97	–	–	–	74	–	95	–	90	–
Cc1cn([C@H]2C[C@H](O)[C@@H](CNCC3=Cc4cc(O)ccc4OC3)O2)c(=O)[nH]c1=O	–	·	·	·	–	·	·	·	·	·
CCOc1ccc(-c2[nH]ncc2-c2ccccc2)c(O)c1	–	–	–	–	–	–	·	·	·	·
Cc1cccc(C(=O)NNC(=S)NC(=O)c2cccs2)c1	142	33	–	–	60	–	120	95	75	53
Cc1ccc(C(=O)NNC(=S)NC(=O)c2ccccc2)cc1	167	34	57	–	106	–	136	92	93	79
O=C(O)c1ccccc1C(=O)Nc1ccc(Oc2cccc(C(F)(F)F)c2)nc1	–	–	–	–	–	–	·	·	·	·
COC(=O)c1cc2c(c3c4cc(C)ccc4n(S(=O)(=O)c4cccc(C)c4)c13)C(=O)N(Cc1ccc(C(F)(F)F)cc1)C2	–	·	·	·	–	·	·	·	·	·
CN(CCc1ccccc1)Cc1nc(-c2cnccn2)no1	52.5	–	–	–	–	–	–	–	–	–
CO/N=C/C(NC(=O)c1ccc(C(F)(F)F)cc1)C(=O)OC (stereo unspecified)	–	–	–	–	–	–	·	·	·	·
SMILES	TAAR1 agonist	CHO parental Ca	OX1R antag-1	OX1R antag-2	TAAR1 antagonist	NTR1 agonist	TAAR1 ag conf	Ga16 ag counter	TAAR1 desensitize	Ga16 antag count
CC(Oc1ccc([N+](=O)[O-])cc1)C(=O)NCC1CCCO1 (stereo unspecified)	–	–	–	–	–	–	·	·	·	·
COc1cccc(/C=N/N2C(=O)CSC2=S)c1O	–	–	–	–	–	–	·	·	·	·
CSc1nc(-c2ccc(Cl)cc2)nn1S(=O)(=O)c1ccc(Cl)cc1	–	–	–	–	–	–	·	·	·	·
COc1cccc(C(=O)N[C@H](C(=O)N2CCC[C@H]2C(=O)NCCc2ccccc2Cl)C2CCCCC2)c1	52	·	·	·	55	·	79	–	86	–
O=C(O)COCC(=O)NCc1csc2ccccc12	51	–	–	–	–	–	55	–	–	–
COc1cccc(CNC(=O)C(C)n2ccc3cc(S(=O)(=O)N4CCCCCC4)ccc32)c1 (stereo unspecified)	–	–	–	–	–	–	·	·	·	·
CN(C)CCCN(C(=O)c1ccc(S(=O)(=O)N(C)C2CCCCC2)cc1)c1nc2ccc(F)cc2s1	47	–	–	–	–	–	49	22	49	32
Cc1ccc(-c2ccccc2)n1-c1ccc(C(=O)O)cc1	–	–	–	–	–	–	·	·	·	·
CC(=O)c1c(C)[nH]c(C(=O)CN2C(=O)NC(C)(c3ccc(C)cc3)C2=O)c1C (stereo unspecified)	85	–	–	–	–	–	113	56	60	36
